Data reported in ChEMBL document CHEMBL1157821, “In vitro photodynamic therapy and quantitative structure-activity relationship studies with stable synthetic near-infrared-absorbing bacteriochlorin photosensitizers” (J Med Chem, 2010).

Key:
[1] = test system: HeLa; experiment: Photocytotoxicity against human HeLa cells after 24 hrs by MTT assay in presence of 10 J/cm2 laser; type: functional; conditions: light or radiation study, read-out: LD50 (the source's name)
Summary of the method: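 HeLa cells (5000/well) grown 24 h, then incubated 24 h with bacteriochlorin at 0.001–10 μM in complete RPMI with 10% serum (DMSO ≤0.2%). Medium replaced, then 10 J/cm2 of 732 nm laser light given (780 nm LED, 50 mW/cm2, for one compound). MTT (4 h, 562 nm) 24 h later. Survival is relative to untreated controls. LD50 in nM. Experiments done in triplicate.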

[2] = Octanol-water partition coefficient, log P by stir-flask method; type: physicochemical
Summary of the method: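 About 2 mL octanol and 2 mL water were pre-stirred 3 h at room temperature. Under 0.5 mg bacteriochlorin was added and stirred 24 h at 100–200 rpm, then the phases settled for 30 min. An aliquot of each phase was diluted in DMSO and the Qy(0,0) absorbance ratio (octanol/water) was taken. A phase with no detectable compound was set at A=0.001 as a bound.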

[3] = test system: HeLa; experiment: Cellular uptake in human HeLa cells measured per mg of protein at 20.5 uM after 24 hrs by fluorescence measurements; type: ADME, cell-based
Summary of the method: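 HeLa in RPMI with 10% heat-inactivated FBS, 5000 cells/well, grown 24 h, then given bacteriochlorin in complete medium (DMSO ≤0.2%) for 24 h. Cells were rinsed with warm PBS and lysed in SOLVABLE, 37 °C, 2 h. Fluorescence was read at ex 402/em 730 nm against per-compound calibration curves and normalized to BCA protein, giving nmol per mg protein. Three repeats.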

[4] = test system: HeLa; experiment: Cellular uptake in human HeLa cells assessed as localization to endoplasmic reticulum at 1 uM after 24 hrs by confocal fluorescence microscopy; type: ADME, cell-based
Summary of the method: (§1)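 HeLa plated in 35 mm dishes, attached overnight, then given 1 μM bacteriochlorin in complete medium for 24 h. After a PBS wash, cells got 5 μg/mL LysoTracker green DND-26, MitoTracker green FM or ER-Tracker green for 30 min at 37 °C, then were washed again. Confocal imaging used 488 nm excitation, 515 ± 10 nm (tracker) or >580 nm (bacteriochlorin) emission, and a 63× water objective.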

[5] = test system: HeLa; experiment: Cellular uptake in human HeLa cells assessed as localization to lysosomes at 1 uM after 24 hrs by confocal fluorescence microscopy; type: ADME, cell-based; summary of the method: as §1
[6] = test system: HeLa; experiment: Cellular uptake in human HeLa cells assessed as localization to mitochondria at 1 uM after 24 hrs by confocal fluorescence microscopy; type: ADME, cell-based; summary of the method: as §1

SMILES	CC50 [1] [nM]	logP ([2]; read-out: logP)	Drug uptake [3] [nmol/mg]	Drug uptake [4]	Drug uptake [5]	logP [2]	Drug uptake [6]
CC1(C)Cc2cc3[nH]c(cc4nc(cc5[nH]c(cc1n2)cc5C#CC[N+](C)(C)C)CC4(C)C)cc3C#CC[N+](C)(C)C.[Cl-].[Cl-]	2000	0.9	8.2	–	–	–	–
CC1(C)Cc2cc3[nH]c(cc4nc(cc5[nH]c(cc1n2)cc5CN(CCO)CCO)CC4(C)C)cc3CN(CCO)CCO	100	2.3	8.2	Active	Active	–	–
CC1(C)Cc2cc3[nH]c(cc4nc(cc5[nH]c(cc1n2)cc5C(=O)N1CC[N+](C)(C)CC1)CC4(C)C)cc3C(=O)N1CC[N+](C)(C)CC1.[Cl-].[Cl-]	800	–	1.8	–	–	-1	–
CC1(C)Cc2cc3[nH]c(cc4nc(cc5[nH]c(cc1n2)cc5C(=O)O)CC4(C)C)cc3C(=O)O	4000	1.4	0.72	–	–	–	–
CC1(C)Cc2cc3[nH]c(cc4nc(cc5[nH]c(cc1n2)cc5-c1cc(OCCO)cc(OCCO)c1)CC4(C)C)cc3-c1cc(OCCO)cc(OCCO)c1	15	≥ 2.2	10.4	–	–	–	–
CC1(C)Cc2cc3[nH]c(cc4nc(cc5[nH]c(cc1n2)cc5-c1cc(O)cc(O)c1)CC4(C)C)cc3-c1cc(O)cc(O)c1	80	≥ 2.5	13.5	Active	–	–	Active
CC1(C)Cc2cc3[nH]c(cc4nc(cc5[nH]c(cc1n2)cc5C(=O)NCCN)CC4(C)C)cc3C(=O)NCCN	3000	-0.5	7.7	–	Active	–	–
COCCC(CCOC)c1cc2cc3nc(cc4[nH]c(cc5nc(cc1[nH]2)CC5(C)C)cc4C(CCOC)CCOC)CC3(C)C	–	≥ 2.5	11.7	–	–	–	–
CC1(C)Cc2cc3[nH]c(cc4nc(cc5[nH]c(cc1n2)cc5C(=O)N(CCN)CCN)CC4(C)C)cc3C(=O)N(CCN)CCN	800	-1.4	1.8	–	–	–	–
CC1(C)Cc2cc3[nH]c(cc4nc(cc5[nH]c(cc1n2)cc5C(=O)/C=C/c1cc(O)cc(O)c1)CC4(C)C)cc3C(=O)/C=C/c1cc(O)cc(O)c1	200	≥ 1.8	1.8	–	–	–	–
COCCN(CCOC)C(=O)c1cc2cc3nc(cc4[nH]c(cc5nc(cc1[nH]2)CC5(C)C)cc4C(=O)N(CCOC)CCOC)CC3(C)C	60	≥ 1.9	15	–	–	–	–
COCCOCCOCCOCCNCc1cc(CNCCOCCOCCOCCOC)cc(-c2c3nc(cc4[nH]c(cc4-c4ccc(C)cc4)c(OC)c4nc(cc5[nH]c2cc5-c2ccc(C)cc2)C(C)(C)C4)C(C)(C)C3)c1	500	≥ 2.2	3.9	–	–	–	–
